Experimental data pooled from the literature.
Each line is one published result; the experiments were not run side by side.
P4HB: Protein disulfide-isomerase (P4HB, Homo sapiens, UniProt P07237)
CTSL: Procathepsin L (CTSL, Homo sapiens, UniProt P07711)
NEU1: Sialidase-1 (NEU1, Homo sapiens, UniProt Q99519)

| Compound | target | observed | mode | technique | quantity | result |
| --- | --- | --- | --- | --- | --- | --- |
| O=C(O[C@@H]1Cc2c(O)cc(O)cc2O[C@H]1c1ccc(O)c(O)c1)c1cc(O)c(O)c(O)c1 | P4HB | enzyme activity | inhibitor | fluorescence | IC50 | > 20 µM |
| OB1OCc2cc(F)ccc21 | blaNDM-5 (Escherichia coli, UniProt G3K399) | enzyme activity | inhibitor | – | IC50 | 19.6 µM |
| COCCC(=O)N[C@@H](CCC(N)=O)C(=O)N[C@@H](Cc1ccccc1)C(=O)N[C@@H](CCCNC(=N)N)C(=O)c1nc2ccccc2s1 | CTSL | cell-free assay | – | – | Ki | > 10 µM |
| [Cl][Cd][Cl] | Voltage-dependent P/Q-type calcium channel subunit alpha-1A (Homo sapiens, UniProt O00555) | ion current | inhibitor | patch clamp | IC50 | 4.2 µM |
| O=C(O)C1=C[C@H](O)[C@@H](n2cc(-c3ccc(-c4ccccc4)cc3)nn2)[C@H]([C@H](O)[C@H](O)CO)O1 | NEU1 | enzyme activity | inhibitor | – | IC50 | > 500 µM |
| CS(=O)(=O)N[C@@H](CCC(N)=O)C(=O)N[C@@H](Cc1ccccc1)C(=O)N[C@@H](CCCNC(=N)N)C(=O)c1nccs1 | CTSL | cell-free assay | – | – | Ki | > 10 µM |
| CC(C)(C)CC(=O)N[C@H]1[C@H]([C@H](O)[C@H](O)CO)OC(C(=O)O)=C[C@@H]1O | NEU1 | enzyme activity | inhibitor | – | IC50 | 160 µM |
| O=C(O)c1cc(O)c(O)c(O)c1 | P4HB | enzyme activity | inhibitor | fluorescence | IC50 | > 500 µM |
